Results: ChEMBL document CHEMBL4004836, “Design, synthesis and anticancer properties of IsoCombretaQuinolines as potent tubulin assembly inhibitors” (Eur J Med Chem, 2017)
Activity calls are given as the source filed them. No cut-off for these calls is given here.

Experiments:
[1] = Cytotoxicity against human U87 cells assessed as decrease in cell growth after 72 hrs by resazurin dye-based fluorimetric method; format: functional, U-87MG ATCC; settings: U-87 MG
Procedure, shortened: (§1)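 Lines grown in RPMI 1640 with 10% FCS and 1% glutamine, 37 °C, 5% CO2. K562R is a doxorubicin-resistant K562 line. Seeded 5 × 10^3 cells/well, compound in DMSO (<0.1%) added after 24 h, then 72 h exposure. Resazurin for 2 h, fluorescence ex 560/em 590 nm. IC50 from 50% fluorescence drop versus untreated cells. Triplicate, averaged.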

K-562R = test: Cytotoxicity against human K562R cells assessed as decrease in cell growth after 72 hrs by resazurin dye-based fluorimetric method; format: functional; procedure, shortened: as §1
HCT-116 = test: Cytotoxicity against human HCT116 cells assessed as decrease in cell growth after 72 hrs by resazurin dye-based fluorimetric method; format: functional; settings: HCT-116, 72 h; procedure, shortened: as §1
[2] = Inhibition of sheep brain tubulin assembly by DAPI staining-based fluorimetric method; design: species or system Ovis aries
Procedure, shortened: (§2)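 Sheep brain tubulin purified by two assembly-disassembly cycles, about 2-3 mg/mL in 0.1 M MES, 0.5 mM MgCl2, 1 mM EGTA, 1 mM GTP, pH 6.6. Assembly followed by DAPI fluorescence at 37 °C. IC50 = concentration halving maximum assembly rate versus no compound. Single-point values given as % inhibition at 100 µM. Mean of three experiments.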

K562 = test: Cytotoxicity against human K562 cells assessed as decrease in cell growth after 72 hrs by resazurin dye-based fluorimetric method; format: functional; settings: K562, 72 h; procedure, shortened: as §1
A549 [3] = test: Cytotoxicity against human A549 cells assessed as decrease in cell growth after 72 hrs by resazurin dye-based fluorimetric method; format: functional; settings: A549, 72 h
Procedure, shortened: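 A549 grown in DMEM (4.5 g/L glucose, 10% FCS, 1% glutamine), 37 °C, 5% CO2. Seeded 5 × 10^3 cells/well, compound in DMSO (<0.1%) added after 24 h, 72 h exposure. Resazurin (CellTiter-Blue) for 2 h, fluorescence ex 560/em 590 nm. IC50 = concentration halving fluorescence versus untreated cells. Triplicate; mean of three experiments.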

Ovis aries = species: Ovis aries; test: Inhibition of sheep brain tubulin assembly at 100 uM by DAPI staining-based fluorimetric method relative to control; procedure, shortened: as §2
A549 [4] = test: Cell cycle arrest in human A549 cells assessed as accumulation at G2/M phase at 10 nM after 24 hrs by propidium iodide staining-based flow cytometric method; format: functional
Procedure, shortened: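 Exponentially growing A549 cells exposed for 24 h to 0.5, 1, 5 or 10 nM, with DMSO alone as control. DNA content read by propidium iodide staining and flow cytometry to give the cell-cycle profile.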

A549 [5] = test: Disruption of microtubule network organization in human A549 cells assessed as decrease in mitotic spindle formation after 24 hrs by DAPI staining-based inverted microscopic method; format: cell-based
Procedure, shortened: (§3)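 A549 cells on chamber slides, 24 h with or without compound. Fixed in 2% paraformaldehyde for 30 min, permeabilized with 0.25% Triton X-100, blocked with 1% BSA/10% goat serum. Mouse anti-β-tubulin overnight at 4 °C, then Alexa 647 secondary with Hoechst 33258 for 2 h, Alexa 488 phalloidin for F-actin. Imaged by inverted microscope, 60X oil objective.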

A549 [6] = test: Induction of microtubule network fragmentation in human A549 cells after 24 hrs by DAPI staining-based inverted microscopic method; format: cell-based; procedure, shortened: as §3

IC50 [2]	inhibition (Ovis aries)	Structure (SMILES)	IC50 [1]	IC50 (K-562R)	IC50 (HCT-116)	IC50 (K562)	IC50 (A549 [3])	Activity (A549 [4])	Activity (A549 [5])	Activity (A549 [6])
3900 nM	–	C=C(c1ccc(OC)cc1)c1cc(C(=O)OC)nc2ccccc12	2.3 nM	18 nM	160 nM	88 nM	–	–	–	–
1100 nM	–	C=C(c1ccc(OC)cc1)c1cc(C#N)nc2ccccc12	1 nM	0.9 nM	1.6 nM	9 nM	50 nM	–	–	–
1900 nM	–	COc1ccc(C(=CC#N)c2cc(C)nc3ccccc23)cc1	0.25 nM	6.6 nM	13.2 nM	17 nM	79 nM	–	–	–
–	24%	C=C(c1ccc(OC)cc1)c1nc2ccccc2nc1C	690 nM	–	–	–	–	–	–	–
1100 nM	–	C=C(c1ccc(OC)cc1)c1cc(C)nc2ccccc12	21 nM	0.7 nM	3 nM	17 nM	18.5 nM	–	–	–
17100 nM	–	C=C(c1ccc(OC)cc1)c1cc(C)cc2ccccc12	140 nM	–	–	–	–	–	–	–
23800 nM	–	C=C(c1ccc(OC)cc1)c1cc(C(N)=O)nc2ccccc12	240 nM	–	–	–	–	–	–	–
–	53%	C=C(c1ccc(OC)cc1)c1nc(C)cc2ccccc12	300 nM	–	–	–	–	–	–	–
600 nM	–	C=C(c1ccc(OC)c(O)c1)c1nc(C)nc2ccccc12	6.1 nM	–	–	–	–	–	–	–
2200 nM	–	C=C(c1ccc(OC)c(F)c1)c1cc(C)nc2ccccc12	4 nM	2.4 nM	9.6 nM	5 nM	9.5 nM	–	–	–
14300 nM	–	C=C(c1ccc(OC)cc1)c1cc(CO)nc2ccccc12	390 nM	–	–	–	–	–	–	–
–	–	C=C(c1ccc(OC)cc1)c1cc(C(F)(F)F)nc2ccccc12	21.7 nM	–	–	–	–	–	–	–
–	29%	C=C(c1ccc(OC)cc1)c1cc(C(=O)O)nc2ccccc12	75 nM	–	–	–	–	–	–	–
3900 nM	–	C=C(c1ccc(OC)c(O)c1)c1cc(C)nc2ccccc12	1.5 nM	2.4 nM	0.9 nM	1.8 nM	0.4 nM	Active	Dose-dependent effect	Dose-dependent effect
–	–	C=C(c1ccc(OC)cc1)c1nc(C)nc2ccccc12	40 nM	–	–	–	–	–	–	–
7200 nM	–	COc1ccc(C(=O)c2cc(C)nc3ccccc23)cc1	25 nM	52 nM	130 nM	139 nM	–	–	–	–

Structure (SMILES)	IC50 [2]	inhibition (Ovis aries)	IC50 [1]	IC50 (K-562R)	IC50 (HCT-116)	IC50 (K562)	IC50 (A549 [3])	Activity (A549 [4])	Activity (A549 [5])	Activity (A549 [6])
C=C(c1ccc(OC)c(O)c1)c1cc(OC)c(OC)c(OC)c1	2000 nM	–	7.8 nM	1.1 nM	–	0.8 nM	8.2 nM	–	–	–
